Measurements from different studies.
Read-out: enzyme activity
Mode: inhibitor
SRC: Proto-oncogene tyrosine-protein kinase Src (SRC, Homo sapiens, UniProt P12931)

CCCOc1ccc(OC)c(F)c1C(=O)c1ccc(C(=O)N[C@@H]2CNC[C@H]2NC(=O)c2ccc3[nH]ncc3c2)cc1
remaining activity (Proto-oncogene tyrosine-protein kinase Src (SRC, Homo sapiens, UniProt P12931, T341M); 10 µM): 53%

CC(C)(O)[C@H]1CC[C@H](Nc2ccc3ncc(-c4cccc(C(F)(F)F)c4)n3n2)CC1
remaining activity (SRC; 1 µM): 27.9%

Cc1ccc(NC(=O)c2ccc(C)c(C(F)(F)F)c2)cc1C#Cc1nn(C2CCC(O)CC2)c2ncnc(N)c12 (stereo not drawn)
remaining activity (SRC; 10 µM): 0%

CC(C)(C)c1nc(-c2cccc(NS(=O)(=O)c3c(F)cccc3F)c2F)c(-c2ccnc(N)n2)s1
remaining activity (SRC; radiometric; 1 µM): 68%

Cn1c(=O)n(-c2ccc(C(C)(C)C#N)cc2)c2c3cc(-c4cnc5ccccc5c4)ccc3ncc21
remaining activity (SRC; 10 µM): 121%

COc1cc(Nc2cnc(C#N)c(O[C@H](C)CN(C)C)n2)ncc1-c1cnn(C)c1
remaining activity (SRC; radiometric; 1 µM): 81%

CC(C)(C)C(=O)c1sc(NC2CCCCC2)nc1N
remaining activity (SRC; 10 µM): 99%

Cc1ccc(C(=O)Nc2ccc(CN3CCN(C)CC3)c(C(F)(F)F)c2)cc1C#Cc1cnc2cccnn12
remaining activity (SRC; 23.5 nM): 12%

FC(F)c1nc2ccccc2n1-c1nc(N2CCOCC2)nc(N2CCOCC2)n1
remaining activity (SRC; 10 µM): 104%

O=C(Nc1cnn(-c2csc(C(=O)NC3COC3)c2)c1)Nc1c(F)cccc1Cl
remaining activity (SRC; 5 µM): 98.4%

Cc1[nH]c(/C=C2\C(=O)Nc3ccc(F)cc32)c(C)c1C(=O)N[C@H]1CCN(C(=O)N(C)C)C1
remaining activity (SRC; 1 µM): 89%

Nc1ncnc2occ(-c3ccc(NC(=O)Nc4cc(C(F)(F)F)ccc4F)cc3)c12
remaining activity (SRC; 20 µM): 0.2%
